These results are taken from ChEMBL document CHEMBL5715959, “Inhibition of histone methyltransferase EZH2 in Schistosoma mansoni in vitro by GSK343 reduces egg laying and decreases the expression of genes implicated in DNA replication and noncoding RNA metabolism” (2018).

Test [1] deals with Schistosoma mansoni. The experiment in a line: Antischistosomal activity against Schistosoma mansoni assessed as schistosomula living cells at 10 to 50 uM incubated for 24 to 72 hrs by fluorescein diacetate staining based fluorescence microscope analysis. In kind it is functional, organism-based. The following applies: dose 10-50 µM, time 24-72 hrs. Summed up:
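Schistosomula were cultured in supplemented M169 with 10–50 μM GSK343 or 0.1% DMSO for 24, 48 and 72 h. A fresh well set was used per time point, with 2 μg/mL propidium iodide (dead) plus 0.5 μg/mL fluorescein diacetate (live) added. Parasites were read immediately by light and fluorescence microscopy; percent viable was computed against total parasites. About 3600 schistosomula per condition over four biological replicates; 70% ethanol served as positive control.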

The test system of test [2] is Schistosoma mansoni. The experiment in a line: Antischistosomal activity against Schistosoma mansoni assessed as increased H3K9ac level in schistosomula at 20 uM incubated for 48 hrs by Western blotting analysis. In kind it is functional, organism-based. Summed up: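 About 10,000 schistosomula were treated 48 h with 20 μM GSK343 or vehicle, then sonicated in Triton X-100 lysis buffer with PMSF and protease inhibitors. Supernatant nuclear extract (BCA-quantified, 10 μg) was run on 15% SDS-PAGE and blotted to nitrocellulose. Blots were probed with mark-specific monoclonal antibodies, then IRDye secondaries; infrared imaging was used and signals were normalized to total H3. t-test.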
In general terms: A western blot detects proteins with antibodies after separation by electrophoresis.

Test [3] deals with Schistosoma mansoni. The experiment in a line: Antischistosomal activity against female Schistosoma mansoni assessed as down-regulated Tyrosinase 2 mRNA level at 20 uM incubated for 48 hrs by RT-qPCR analysis. In kind it is functional, organism-based. Put shortly: (§1)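 Schistosomula (supplemented M169) or adult worms (supplemented RPMI) were treated 48 h with 20 μM GSK343 or 0.1% DMSO at 37°C, 5% CO2. qPCR normalizer genes were chosen from RNA-seq data as those with TPM >1 and a treated/control ratio of 0.9–1.1 that were not differentially expressed. Relative expression was calculated by comparative Ct; significance by t-test.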
A general note: In qPCR the cycle at which signal appears reflects the starting amount.

In test [4] the test system is Schistosoma mansoni. The experiment in a line: Antischistosomal activity against Schistosoma mansoni assessed as loss of spines at 20 uM incubated for 24 hrs by scanning electron microscopy analysis. In kind it is functional, organism-based. Summed up: (§2)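 Newly transformed schistosomula were held 16 h in M169 with 2% FBS, serotonin, hypoxanthine, hydrocortisone, triiodothyronine and antibiotics at 37°C, 5% CO2, at 2,000 per well. They were then exposed to 20 μM GSK343 or 0.1% DMSO for 24 and 48 h. Fixation was modified Karnovsky (pH 7.4) with 1% osmium post-fix, then ethanol dehydration, critical-point drying, gold coating and SEM. Lengths came from three experiments, each with 20 schistosomula.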

The subject of test [5] is Schistosoma mansoni. The experiment in a line: Antischistosomal activity against adult female Schistosoma mansoni assessed as damaged tegument with extensive sloughing at 20 uM incubated for 24 to 48 hrs by scanning electron microscopy analysis. In kind it is functional, organism-based. The following applies: time 24-48 hrs. Summed up: (§3)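 Adult couples were taken by perfusion into supplemented RPMI, one couple per well, and adapted 2 h at 37°C, 5% CO2. They were exposed to 20 μM GSK343 or 0.1% DMSO for 24 and 48 h. Fixation used modified Karnovsky with osmium post-fix, followed by ethanol dehydration, critical-point drying, gold sputtering and scanning electron microscopy of tegument surfaces.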

In test [6] the test system is Schistosoma mansoni. The experiment in a line: Cytotoxicity against adult Schistosoma mansoni assessed as reduction in ATP quantification at 20 uM incubated for 48 hrs by CellTiter-Glo Luminescent assay relative to control. In kind it is functional. Also on record: scale not given: the % may be the effect or the level left. Summed up: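 Worm pairs in supplemented RPMI (10% FBS, 37°C, 5% CO2) exposed 48 h to compound or 0.1% DMSO. ATP measured by luminescence in freshly lysed worms and expressed as % of vehicle signal; three replicate experiments, 10 pairs each, mean ± SD.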

The subject of test [7] is Schistosoma mansoni. The experiment in a line: Antischistosomal activity against adult female Schistosoma mansoni assessed as reduction in area dimension of egg at 20 uM incubated for 24 to 48 hrs by scanning electron microscopy analysis relative to control. In kind it is functional. Also noted: scale not given: the % may be the effect or the level left. The following applies: time 24-48 hrs. Summed up:
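Eggs released by couples kept 24 or 48 h with 20 μM GSK343 or 0.1% DMSO in supplemented RPMI were fixed in modified Karnovsky with osmium post-fix. They were dehydrated, critical-point dried, gold-coated and imaged by SEM; total egg area dimension was measured.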

The test system of test [8] is Schistosoma mansoni. The experiment in a line: Antischistosomal activity against female Schistosoma mansoni assessed as down-regulated p14 mRNA level at 20 uM incubated for 48 hrs by RT-qPCR analysis. In kind it is functional, organism-based.
For test [9], the system named is Schistosoma mansoni. The experiment in a line: Antischistosomal activity against Schistosoma mansoni assessed as down-regulated LDL receptor mRNA level in schistosomula at 20 uM incubated for 48 hrs by RT-qPCR analysis. In kind it is functional, organism-based. Summed up:
as §1

Test [10] has as its system Schistosoma mansoni. The experiment in a line: Antischistosomal activity against Schistosoma mansoni assessed as down-regulated Glucose transport protein mRNA level in schistosomula at 20 uM incubated for 48 hrs by RT-qPCR analysis. In kind it is functional, organism-based. Put shortly: as §1
In test [11] the test system is Schistosoma mansoni. The experiment in a line: Antischistosomal activity against female Schistosoma mansoni assessed as down-regulated nanos mRNA level at 20 uM incubated for 48 hrs by RT-qPCR analysis. In kind it is functional, organism-based. Summed up: as §1
The test system of test [12] is Schistosoma mansoni. The experiment in a line: Antischistosomal activity against juvenile Schistosoma mansoni assessed as destroyed oral sucker at 20 to 50 uM incubated for 48 hrs by scanning electron microscopy analysis. In kind it is functional, organism-based. The following applies: in the assay text read “at 50 uM” for “at 20 to 50 uM”. Summed up: (§4)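 Juvenile worms recovered by perfusion, five per well in supplemented RPMI (10% FBS, antibiotics, 37°C, 5% CO2), 2 h adaptation, then exposed 48 h to compound or 0.1% DMSO. Fixed in modified Karnovsky reagent (pH 7.4), washed in cacodylate buffer, post-fixed 1 h in 1% osmium tetroxide, ethanol-dehydrated, critical-point dried, gold-sputtered and imaged by scanning electron microscopy.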

The subject of test [13] is Schistosoma mansoni. The experiment in a line: Antischistosomal activity against Schistosoma mansoni assessed as lower growth rate at 20 uM incubated for 24 to 48 hrs by scanning electron microscopy analysis. In kind it is functional. The following applies: time 24-48 hrs. Put shortly: as §2
The test system of test [14] is Schistosoma mansoni. The experiment in a line: Antischistosomal activity against juvenile Schistosoma mansoni assessed as damaged dorsal surface ridge at 20 to 50 uM incubated for 48 hrs by scanning electron microscopy analysis. In kind it is functional, organism-based. The following applies: dose 20-50 µM. Put shortly: as §4
The subject of test [15] is Schistosoma mansoni. The experiment in a line: Antischistosomal activity against female Schistosoma mansoni assessed as down-regulated p48 mRNA level at 20 uM incubated for 48 hrs by RT-qPCR analysis. In kind it is functional, organism-based.
For test [16], the system named is Schistosoma mansoni. The experiment in a line: Antischistosomal activity against adult Schistosoma mansoni assessed as dead worms incubated for 24 hrs by inverted microscope analysis. In kind it is functional, organism-based. Summed up:
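Paired adult worms were cultured in RPMI/10% FBS with antibiotics at 37°C, 5% CO2, with GSK343 or 0.1% DMSO. They were viewed by inverted microscope at 3, 6, 12, 24 and 48 h. Motility was scored on a 0–3 scale (3 full movement, 1.5 partial or immobile but alive, 0 dead); death meant no movement over more than 2 min. Pairing was recorded. Three experiments, each with 10 pairs; mean ± SD.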

Test [17] concerns Schistosoma mansoni. The experiment in a line: Antischistosomal activity against adult male Schistosoma mansoni assessed as morphological alterations in anterior and posterior regions at 20 uM incubated for 48 hrs by scanning electron microscopy analysis. In kind it is functional, organism-based. Put shortly:
as §3

Test [18] has as its system Schistosoma mansoni. The experiment in a line: Antischistosomal activity against adult Schistosoma mansoni assessed as increased H3K27ac level at 20 uM incubated for 48 hrs by Western blotting analysis. In kind it is functional, organism-based. Put shortly: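 Fifty adult worm pairs were treated 48 h with 20 μM GSK343 or vehicle in supplemented RPMI/10% FBS, then lysed in Triton buffer. Nuclear pellets were acid-extracted overnight in 0.25 M HCl at 4°C and histones were TCA-concentrated. 10 μg went on 15% SDS-PAGE and nitrocellulose, probed with anti-H3K27me3, K9ac, K27ac or K4me3, then IRDye secondaries; infrared densitometry was normalized to anti-H3. Three biological replicates; t-test.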

The test system of test [19] is Schistosoma mansoni. The experiment in a line: Antischistosomal activity against adult female Schistosoma mansoni assessed as decrease in number of eggs laid at 20 uM incubated for 24 to 48 hrs by […] analysis relative to control. In kind it is functional. Also on record: scale not given: the % may be the effect or the level left. The following applies: time 24-48 hrs.

Each structure is given as a SMILES string. Calls of active or inactive are those of the source. The rule behind the calls is not given here.

Turning to `CCCc1cc(C)[nH]c(=O)c1CNC(=O)c1cc(-c2ccnc(N3CCN(C)CC3)c2)cc2c1cnn2C(C)C`, the outcome in [1], in test [2], in [3], in test [4], in test [5] and in test [8] was Active. Further, the result in test [9], in test [10], in [11], in test [12], in test [14] and in test [15] was Active. For the same compound, the outcome in [16] and in test [18] was Active. The values for the Activity in test [6], in [7] and in test [19] were 50%, 30% and 40%, respectively. Further, the “fold change (FC)” value in [13] amounted to 4. Besides, in [17], the outcome was inactive.
